The subject of assay [1] is dengue virus type 2. Briefly: Antiviral activity against dengue virus 2 infected in african green monkey Vero cells assessed as reduction in viral replication dosed after adsorption with 200 FFU of virus for 1 hour by foci forming unit reduction assay. The format is functional, organism-based.
Assay [2] can be described thus: Inhibition of dengue virus 3 NS2B-NS3 serine protease assessed as reduction in hydrolysis of Boc-Gly-Arg-Arg-7-amino-4-methylcumarin substrate. On the set-up: species or system dengue virus type 3. A digest of the protocol:
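Recombinant DENV3 NS2B-NS3 (50 nM) was run in 50 mM Tris HCl pH 9.0 with 1 mM CHAPS and 100 substrate. Compounds in DMSO were screened at 50 final, with IC50 from serial dilutions over 0.5–200. Three independent determinations in duplicate; background-corrected 2-parameter fit (lower limit 0, upper 100).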

The nature of assay [3]: Inhibition of dengue virus 2 NS2B-NS3 serine protease assessed as reduction in hydrolysis of Boc-Gly-Arg-Arg-7-amino-4-methylcumarin substrate by Dixon plot. On the set-up: species or system dengue virus type 2. The essentials: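 Recombinant DENV2 NS2B-NS3 at 47.63 nM in 200 mM Tris-HCl pH 9.5, 6 mM NaCl, 30% glycerol. Boc-Gly-Arg-Arg-AMC at 25–200 µM with inhibitor fixed at 10–32 µM; AMC release read at ex 380/em 460 nm. Analysed by Lineweaver-Burk and Dixon plots, with Ki = Kiapp/(1+[S]/Km), [S] […] Mean of three independent assays.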

Assay [4] in a line: Inhibition of dengue virus 3 NS2B-NS3 serine protease assessed as reduction in hydrolysis of Boc-Gly-Arg-Arg-7-amino-4-methylcumarin substrate by Dixon plot. Set-up: species or system dengue virus type 3.
Assay [5] in a line: Inhibition of dengue virus 2 NS2B-NS3 serine protease assessed as reduction in hydrolysis of Boc-Gly-Arg-Arg-7-amino-4-methylcumarin substrate. On the set-up: species or system dengue virus type 2.
Assay [6] in a line: Non-competitive inhibition of dengue virus 2 NS2B-NS3 serine protease assessed as reduction in hydrolysis of Boc-Gly-Arg-Arg-7-amino-4-methylcumarin substrate by Lineweaver-Burk plot and Dixon plot. Set-up: species or system dengue virus type 2.
Assay [7] is described as follows: Binding affinity to NT-647-NHS fluorescent dye-labeled dengue virus 3 NS2B-NS3 serine protease incubated for 10 mins by microscale thermophoresis method. On the set-up: species or system dengue virus type 3. The essentials: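 Recombinant DENV3 NS2B-NS3, dye-labeled, mixed 1:1 with ligand dilutions to a final 25 nM protein and 0.06–1000 µM ligand. Buffer: 50 mM Tris-HCl pH 9.0, 1 mM CHAPS, plus 10% DMSO and 0.05% Tween 20 on the ligand side only. After 10 min, capillary thermophoresis was measured. KD came from data fitting, mean of three independent assays.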
(In MST a laser heats a spot of the sample, and binding alters the fluorescence response.)

≈ marks a conversion by molar mass, not a printed value.

As usually defined, the IC50 is the point on the concentration scale where inhibition reaches its midpoint. With `O=c1cc(-c2ccccc2)oc2cc(O)c(O)c(O)c12` [BAICALEIN], the half-maximal inhibitory concentration (IC50) in assay [1] was 6.46 µg/mL (≈ 23.9 µM).

As for `O=c1c(O)c(-c2ccc(O)c(O)c2)oc2cc(O)ccc12` [FISETIN], the 50% inhibitory concentration (IC50) in assay [1] was determined as 55 µg/mL (≈ 192 µM).

In general, Ki refers to the dissociation constant of the complex between target and ligand, obtained from inhibition or displacement. As to `O=c1c(O[C@@H]2O[C@H](CO)[C@@H](O)[C@H](O)[C@H]2O)c(-c2ccc(O)c(O)c2)oc2cc(O)cc(O)c12` [ISOQUERCETIN], the IC50 turned out to be 42.4 µM in assay [2] and 44 µM in assay [5]. In addition, the figures for the Ki in assay [3] and in assay [4] were 25.9 µM and 37.1 µM, respectively.

Take `O=c1c(O)c(-c2ccc(O)cc2)oc2cc(O)cc(O)c12` [KAEMPFEROL]: the IC50 is 27.7 µM in assay [2] and 37.8 µM in assay [5]. Further, the Ki in assay [3] was 22.3 µM; in assay [4], 24.2 µM.

For the compound `O=c1c(O)c(-c2cc(O)c(O)c(O)c2)oc2cc(O)cc(O)c12` [MYRICETIN], the figures for the IC50 in assay [2] and in assay [5] were 29.3 µM and 22.3 µM, respectively. For the same compound, the Ki in assay [4] came to 25.7 µM; in assay [6] it was 4.7 µM.

In general, Kd refers to the equilibrium constant for the complex coming apart. For the compound `O.O=c1c(O)c(-c2ccc(O)c(O)c2)oc2cc(O)cc(O)c12` [QUERCETIN DIHYDRATE], the IC50 in assay [2] was found to be 22.7 µM; in assay [1], 35.7 µg/mL; in assay [5] it was 35.2 µM. Further, the Ki in assay [3] is 20.7 µM; in assay [4] it was 19.9 µM. Further, in assay [7], binding was put at a Kd of 20 µM.

For `C[C@@H]1O[C@@H](Oc2c(-c3ccc(O)c(O)c3)oc3cc(O)cc(O)c3c2=O)[C@H](O)[C@H](O)[C@H]1O` [QUERCITRIN], the IC50 stood at 32 µM in assay [2] and 43.6 µM in assay [5]. Further, the Ki in assay [3] came to 25.7 µM; in assay [4] it was 28 µM.

Values taken from ChEMBL document CHEMBL3393001, “Flavonoids as noncompetitive inhibitors of Dengue virus NS2B-NS3 protease: inhibition kinetics and docking studies” (Bioorg Med Chem, 2015).
